≈ marks a conversion by molar mass, not a printed value. Where “and” joins values, the source holds several entries; their conditions need not be identical. Equal values may be shown once. Calls of active or inactive are those of the source. The calls are words filed in the database; no cut-off is given here.
How the values were obtained:
[1] = Solubility of the compound in PBS; type: physicochemical
[2] = Acute toxicity in BALB/c mouse assessed as effect on blood ALT level at 400 mg/kg, po measured on day 14; type: organism-based; details: in vivo
Outline: (§1)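 BALB/c mice, female and male, 6-8 weeks old, given oral doses within 24 h, up to 400 mg/kg (free compound) or 800 mg/kg (nanocrystal formulation). Watched for body weight loss, diarrhea, anorexia, skin ulcer and toxic death. Serum biochemistry panel was run at the end of treatment.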

Raji [3] = assay: Induction of apoptosis in human Raji cells assessed as necrotic cells at 0.125 uM measured after 48 hrs by Annexin V-FITC staining based flow cytometry (reference value: 0.21 %); type: functional
NAMALVA = assay: Antiproliferative activity against human NAMALWA cells assessed as reduction in cell viability measured after 48 hrs by MTT assay; type: functional, cell-based; details: Homo sapiens, NAMALVA, 48 h
[4] = Toxicity in NOD-SCID nude mouse xenografted with human Raji cells assessed as dermatitis at 30 mg/kg/day, po administered 6 days a week for 3 weeks; type: organism-based; details: in vivo
Outline: (§2)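 Mice, 6-7 weeks old, injected s.c. with 1×10^7 Raji cells in serum-free medium plus basement membrane matrix. At 100–200 mm3 tumours, randomised (n=6). Oral dosing 6 days/week for 3 weeks: 30 mg/kg/d free compound suspended in 5% NMP/95% PEG400, or 40 or 80 mg/kg/d nanocrystal. Body weight and tumour volume measured every 3 days.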

[5] = Acute toxicity in BALB/c mouse assessed as effect on blood TG level at 800 mg/kg, po measured on day 14; type: organism-based; details: in vivo; outline: as §1
[6] = Tmax in Sprague-Dawley rat at 25 mg/kg, po administered via gavage by LC-MS analysis; type: ADME, organism-based; details: in vivo
Outline: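 Male Sprague-Dawley rats, fasted overnight, jugular vein catheter for serial blood sampling. Single dose of 25 mg/kg by oral gavage or 5 mg/kg by tail-vein injection. Blood drawn at set times and spun at once for plasma, plasma drug by LC-MS. Parameters given as mean, n = 6.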

HCT-116 = assay: Antiproliferative activity against human HCT116 cells assessed as reduction in cell viability measured after 48 hrs by MTT assay; type: functional, cell-based; details: Homo sapiens, HCT-116, 48 h
[7] = Acute toxicity in BALB/c mouse assessed as effect on kidney at 400 mg/kg, po measured on day 14 by H and E staining based light microscopic analysis; type: organism-based; details: in vivo
Outline: (§3)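 Female and male BALB/c mice, 6-8 weeks old, dosed orally within 24 h at up to 400 mg/kg (free compound) or 800 mg/kg (nanocrystal). At the end of treatment, heart, liver, spleen, lung and kidney were sectioned, stained with H&E and imaged by light microscopy.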

[8] = Acute toxicity in BALB/c mouse assessed as effect on lung at 400 mg/kg, po measured on day 14 by H and E staining based light microscopic analysis; type: organism-based; details: in vivo; outline: as §3
Raji [9] = assay: Antiproliferative activity against human Raji cells assessed as reduction in cell viability measured after 48 hrs by MTT assay; type: functional, cell-based; details: Homo sapiens, Raji, 48 h
[10] = Acute toxicity in BALB/c mouse assessed as effect on blood ALP level at 400 mg/kg, po measured on day 14; type: organism-based; details: in vivo; outline: as §1
[11] = Acute toxicity in BALB/c mouse assessed as effect on blood HDL level at 800 mg/kg, po measured on day 14; type: organism-based; details: in vivo; outline: as §1
[12] = Acute toxicity in BALB/c mouse assessed as effect on blood BILT level at 400 mg/kg, po measured on day 14; type: organism-based; details: in vivo; outline: as §1
Raji [13] = assay: Induction of apoptosis in human Raji cells assessed as necrotic cells at 0.031 uM measured after 48 hrs by Annexin V-FITC staining based flow cytometry (reference value: 0.21 %); type: functional
[14] = Toxicity in NOD-SCID nude mouse xenografted with human Raji cells assessed as effect on body weight at 40 to 80 mg/kg/day, po administered 6 days a week for 3 weeks and measured every 3 days during compound dosing; type: organism-based; details: in vivo; outline: as §2
[15] = Acute toxicity in BALB/c mouse assessed as effect on blood HDL level at 400 mg/kg, po measured on day 14; type: organism-based; details: in vivo; outline: as §1
[16] = Acute toxicity in BALB/c mouse assessed as effect on blood BUN level at 800 mg/kg, po measured on day 14; type: organism-based; details: in vivo; outline: as §1
[17] = Acute toxicity in BALB/c mouse assessed as effect on heart at 800 mg/kg, po measured on day 14 by H and E staining based light microscopic analysis; type: organism-based; details: in vivo; outline: as §3
Raji [18] = assay: Induction of mitochondrial membrane potential loss in human Raji cells measured after 48 hrs by TMRM staining based fluorescence assay; type: functional, cell-based
Outline: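 Raji cells treated 48 h (CCCP as positive control), washed in PBS. Incubated with TMRM at 100 nM final for 15 min at 37 °C, fluorescence read at ex 510/em 580 nm. Mean ± SD.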

MCF7 = assay: Antiproliferative activity against human MCF7 cells assessed as reduction in cell viability measured after 48 hrs by MTT assay; type: functional, cell-based; details: Homo sapiens, MCF7, 48 h
Raji [19] = assay: Induction of apoptosis in human Raji cells assessed as late apoptotic cells at 0.063 uM measured after 48 hrs by Annexin V-FITC staining based flow cytometry (reference value: 0.7 %); type: functional
[20] = Acute toxicity in BALB/c mouse assessed as effect on blood LDH level at 400 mg/kg, po measured on day 14; type: organism-based; details: in vivo; outline: as §1
A549 = assay: Antiproliferative activity against human A549 cells assessed as reduction in cell viability measured after 48 hrs by MTT assay; type: functional, cell-based; details: Homo sapiens, A549, 48 h
Raji [21] = assay: Antitumor activity against human Raji cells xenografted in NOD-SCID nude mouse assessed as tumor growth inhibition at 80 mg/kg/day, po administered 6 days a week for 3 weeks relative to control; type: functional; details: read-out: TGI
[22] = Acute toxicity in BALB/c mouse assessed as effect on blood GLU level at 400 mg/kg, po measured on day 14; type: organism-based; details: in vivo; outline: as §1
[23] = Acute toxicity in BALB/c mouse assessed as effect on blood ALT level at 800 mg/kg, po measured on day 14; type: organism-based; details: in vivo; outline: as §1
[24] = Acute toxicity in BALB/c mouse assessed as effect on blood TP level at 800 mg/kg, po measured on day 14; type: organism-based; details: in vivo; outline: as §1
Raji [25] = assay: Induction of apoptosis in human Raji cells assessed as live cells at 0.125 uM measured after 48 hrs by Annexin V-FITC staining based flow cytometry (reference value: 98.09 %); type: functional
Raji [26] = assay: Antiproliferative activity against human Raji cells assessed as inhibition of cell proliferation at 0.02 to 0.156 uM measured after 48 hrs in presence of uridine by MTT assay; type: functional, cell-based
Outline: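 Raji cells treated with or without 500 μM uridine, viability by MTT. Cells seeded at 2-10 × 10^3 per well, treated 24 h later for 48 h. MTT (5 mg/mL) for 2-4 h, product dissolved overnight in 20% acidified SDS, absorbance at 570 nm. Mean ± SD.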

O=C1c2ccccc2C(=O)c2c1nnn2-c1cc(F)c(-c2ccccc2F)c(F)c1
solubility [1]: 33.8 µg/mL (≈ 83.4 µM) | Activity [2]: Non-Toxic | Activity (Raji [3]): 0.39% | IC50 (NAMALVA): 990 nM | Activity [4]: Non-Toxic | Activity [5]: Non-Toxic | Tmax [6]: 10 h and 27 h | IC50 (HCT-116): 290 nM | Activity [7]: Non-Toxic | Activity [8]: Non-Toxic | IC50 (Raji [9]): 160 nM | Activity [10]: Non-Toxic | Activity [11]: Non-Toxic | Activity [12]: Non-Toxic | Activity (Raji [13]): 0.37% | Activity [14]: Non-Toxic | Activity [15]: Non-Toxic | Activity [16]: Non-Toxic | Activity [17]: Non-Toxic | Activity (Raji [18]): Dose-dependent effect | IC50 (MCF7): 9610 nM | Activity (Raji [19]): 4.26% | Activity [20]: Non-Toxic | IC50 (A549): 1650 nM | inhibition in vivo at 80 mg/kg/day (Raji [21]): 68% | Activity [22]: Non-Toxic | Activity [23]: Non-Toxic | Activity [24]: Non-Toxic | Activity (Raji [25]): 89.46% | inhibition (Raji [26]): inactive

Source: ChEMBL document CHEMBL4616673 (J Med Chem, 2020)
